Measured values pooled from the literature.
Protocols differ between the studies behind these lines. Values after ≈ are worked out from the molar mass of the structure shown.

Cc1ccc2[nH]nc(-c3nnc(Nc4ccc(Cl)cc4)s3)c2c1
MIC (Staphylococcus epidermidis; microbial growth; ATCC12228): 133 µg/mL (≈ 389 µM)

CCCCCCCCCCCCCCCCCCOc1ccc(CC(=O)OCCC[N+](C)(C)C)cc1
inhibition (HOP-92; cell growth or viability, SRB; 10 µM): 22.1%

O=C(Nc1ccc(Cl)cc1)C1CCCN(C(=O)c2cc(C(F)(F)F)cc(C(F)(F)F)c2)C1 (racemic)
viability (OCI-Ly1; cell growth or viability, ATP luminescence; 1 µM, 5 days): 161%

CN(C)CCN(C)C(=O)c1ccc(-c2nc3ccc4[nH]ncc4c3c3c2CCCCC3)cn1
GI50 (K562; cell growth or viability, resazurin; 72 h): 9.2 µM

O=C(/C=C/c1cccc(C(=O)NO)c1)NO
viability (OCI-Ly1; cell growth or viability, ATP luminescence; 0.5 µM, 5 days): 108%

C=C[C@]1(C)C[C@@H](OC(=O)CS[C@@H]2C[C@H]3CC[C@@H](C2)N3C)[C@]2(C)[C@H](C)CC[C@]3(CCC(=O)[C@H]32)[C@@H](C)[C@@H]1O
MIC50 (Staphylococcus epidermidis; microbial growth; clinical isolate): 0.0312 µg/mL (≈ 0.0604 µM)

O=C(CCCCCCSc1ccc2ccccc2c1)NO
viability (OCI-Ly1; cell growth or viability, ATP luminescence; 1 µM, 5 days): 154%

Cc1ccc2[nH]nc(-c3nnc(Nc4ccc([N+](=O)[O-])cc4)s3)c2c1
MIC (Staphylococcus epidermidis; microbial growth; ATCC12228): 135 µg/mL (≈ 382 µM)

CCCCCCCCCCCCCCCCCCOCC(COP(=O)([O-])OCC[N+](C)(C)C)OC (stereo not drawn)
inhibition (HOP-92; cell growth or viability, SRB; 10 µM): 40.1%

CC(=O)NC[C@H]1CN(c2ccc(N3CCOCC3)c(F)c2)C(=O)O1
MIC90 (Staphylococcus epidermidis; microbial growth; clinical isolate): 2 µg/mL (≈ 5.93 µM)

CN(C)CCNC(=O)c1ccc(-c2nc3ccc4[nH]ncc4c3c3c2CC(F)(F)CC3)cc1
GI50 (K562; cell growth or viability, resazurin; 72 h): 3.1 µM

CCCCCCCCCCCCCCCCCCOc1cccc(CC(=O)OCCC[N+](C)(C)C)c1
inhibition (HOP-92; cell growth or viability, SRB; 10 µM): 22.4%

COc1c(N2C[C@@H]3CCCN[C@@H]3C2)c(F)cc2c(=O)c(C(=O)O)cn(C3CC3)c12
MIC90 (Staphylococcus epidermidis; microbial growth, broth dilution; clinical isolate): 2 µg/mL (≈ 4.98 µM)

O=C(NC1CCCCC1)c1ccc(-c2nc3ccc4[nH]ncc4c3c3c2CCCC3)cc1
GI50 (K562; cell growth or viability, resazurin; 72 h): > 10 µM

O=C(Nc1cccc(Br)c1)c1cccc(S(=O)(=O)N2CCCCCC2)c1
viability (OCI-Ly1; cell growth or viability, ATP luminescence; 0.5 µM, 5 days): 157%

CN[C@H](CC(C)C)C(=O)N[C@H]1C(=O)N[C@@H](CC(N)=O)C(=O)N[C@H]2C(=O)N[C@H]3C(=O)N[C@H](C(=O)N[C@H](C(=O)O)c4cc(O)cc(O)c4-c4cc3ccc4O)[C@H](O)c3ccc(c(Cl)c3)Oc3cc2cc(c3O[C@@H]2O[C@H](CO)[C@@H](O)[C@H](O)[C@H]2O[C@H]2C[C@](C)(N)[C@H](O)[C@H](C)O2)Oc2ccc(cc2Cl)[C@H]1O
MIC90 (Staphylococcus epidermidis; microbial growth, broth dilution; clinical isolate): 2 µg/mL (≈ 1.38 µM)

CCCCCCCCCCCCCCCCCCOc1cccc(CC(=O)OCC[N+]2(C)CCCC2)c1
inhibition (HOP-92; cell growth or viability, SRB; 10 µM): 30%

O=C(CCCCCCC(=O)Nc1ccccc1)NO
viability (OCI-Ly1; cell growth or viability, ATP luminescence; 0.5 µM, 5 days): 74.3%

Cc1n[nH]c2ccc3nc(-c4ccc(C(=O)NCCN(C)C)cc4)c4c(c3c12)CCCCC4
GI50 (K562; cell growth or viability, resazurin; 72 h): 2.9 µM

Cc1ccc2[nH]nc(-c3nnc(Nc4ccc(Cl)c(Br)c4)s3)c2c1
MIC (Staphylococcus epidermidis; microbial growth; ATCC12228): 235 µg/mL (≈ 558 µM)

CCCCCCCCCCCCCCCCCCOc1ccccc1CC(=O)OCC[N+]1(C)CCCC1
inhibition (HOP-92; cell growth or viability, SRB; 10 µM): 67.3%

CC(=O)OC[C@H]1O[C@@H](n2cnc(N)nc2=O)[C@H](OC(C)=O)[C@@H]1OC(C)=O
viability (OCI-Ly1; cell growth or viability, ATP luminescence; 1 µM, 5 days): 153%

CC1(C)S[C@@H]2[C@H](NC(=O)[C@H](N)c3ccccc3)C(=O)N2[C@H]1C(=O)O
MIC90 (Staphylococcus epidermidis; microbial growth; MRSE; clinical isolate): > 128 µg/mL

O=C(Nc1nccs1)c1ccc(-c2nc3ccc4[nH]ncc4c3c3c2CCCC3)cc1
GI50 (K562; cell growth or viability, resazurin; 72 h): > 10 µM

Cc1ccc2[nH]nc(-c3nnc(Nc4cc(Cl)cc(Br)c4)s3)c2c1
MIC (Staphylococcus epidermidis; microbial growth; ATCC12228): 210 µg/mL (≈ 498 µM)

CCCCCCCCCCCCCCCCCCOc1ccc(CC(=O)OCC[N+](CC)(CC)CC)cc1
inhibition (HOP-62; cell growth or viability, SRB; 10 µM): 2.95%

Cc1ccc2[nH]nc(-c3nnc(Nc4ccc(Br)cc4)s3)c2c1
MIC (Staphylococcus epidermidis; microbial growth; ATCC12228): 190 µg/mL (≈ 493 µM)

Cc1n[nH]c2ccc3nc(-c4ccc(C(=O)N(C)CCN(C)C)cc4)c4c(c3c12)CCC(F)(F)C4
GI50 (K562; cell growth or viability, resazurin; 72 h): 9.1 µM

CCCCCCCCCCCCCCCCCCOc1ccccc1CC(=O)OCCC[N+](C)(C)C
inhibition (HOP-92; cell growth or viability, SRB; 10 µM): 60.4%

O=C(NO)c1ccc(CC(=O)N(CCO)c2ccccc2)cc1
viability (OCI-Ly1; cell growth or viability, ATP luminescence; 0.5 µM, 5 days): 93.8%

CN(C)CCN(C)C(=O)c1ccc(-c2nc3ccc4[nH]ncc4c3c3c2CCCCC3)nc1
GI50 (K562; cell growth or viability, resazurin; 72 h): > 10 µM

COC(=O)CNC(=O)C(=O)OC
viability (OCI-Ly1; cell growth or viability, ATP luminescence; 1 µM, 5 days): 146%

CCCCCCCCCCCCCCCCCCOc1cccc(CC(=O)OCC[N+]2(C)CCOCC2)c1
inhibition (HOP-92; cell growth or viability, SRB; 10 µM): 13.9%

CC[C@H]1OC(=O)[C@H](C)[C@@H](O[C@H]2C[C@@](C)(OC)[C@@H](O)[C@H](C)O2)[C@H](C)[C@@H](O[C@@H]2O[C@H](C)C[C@H](N(C)C)[C@H]2O)[C@](C)(O)C[C@@H](C)/C(=N\OCOCCOC)[C@H](C)[C@@H](O)[C@]1(C)O
MIC90 (Staphylococcus epidermidis; microbial growth; clinical isolate): 64 µg/mL (≈ 76.5 µM)

CN(C)CCNC(=O)c1ccc(-c2nc3ccc4[nH]ncc4c3c3c2CCCCC3)cc1
GI50 (K562; cell growth or viability, resazurin; 72 h): 1.5 µM

Cc1cc(Nc2nnc(-c3n[nH]c4ccc(C)cc34)s2)cc([N+](=O)[O-])c1
MIC (Staphylococcus epidermidis; microbial growth; ATCC12228): 208 µg/mL (≈ 568 µM)
